LEDGF integ inh = blocks HIV-1 LEDGF/p75-dependent DNA integration. TR-FRET IN-LEDGF/p75 DNA integration, Eu/Cy5. inhibition, % at 3.7 µM. 370,000 tested, 0.64% active;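 active = inhibition above the screen-wide mean plus 3 SD, cut at about 13% in these data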;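 also: signal is the Cy5 over europium emission ratio at 671 and 618 nm; 0% = plate median of compound wells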
PRMT1 FP inh = blocks human protein arginine methyltransferase 1. recombinant PRMT1, activity-based probe fluorescence polarization. inhibition, % at 2.79 µM. 370,000 tested, 1.3% active;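 active = inhibition above about 21% made by adding two undisclosed values, limit read from the data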
TDP2 absorb = TDP2 (human) inhibition, absorbance primary screen; 370,000 tested, 0.34% active; recombinant TDP2, T5PNP hydrolysis, p-nitrophenol absorbance 415 nm; inhibition, % at 12.8 µM; AID 720702; O95551;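 active = inhibition above the mean of all tested compounds plus 3 SD, set per campaign, cut at about 25% in these data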;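 also: 0% = DMSO with enzyme and 100% = buffer with substrate but no TDP2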
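Test system: human TDP2 enzyme; Input: 120 nM TDP2 per well; Buffer or medium: Mg2+-containing Tris-HCl buffer, pH 7.5; Reagent: 5 mM T5PNP; Dosing: 12.8 µM single point, 1% DMSO; Incubation: reaction 2 h, 37 °C; Detection: p-Nitrophenol epi absorbance; Read-out: % inhibition relative to enzyme-containing and enzyme-free wells; Replicates: single well per compound.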
UHRF1 binding = UHRF1 methyl-DNA binding inhibition. Q96T88. UHRF1 binding to methylated oligo, TR-FRET. inhibition, % at 4.4 µM. 370,000 tested, 0.75% active; in the data active = inhibition above about 21%;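 also: UHRF1 SRA domain binding a hemimethylated CpG hairpin DNA probe; 0% = median of test compound wells and 100% = reference inhibitor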
Target sequence (Q96T88 whole entry, looked up, the tested form may be a part): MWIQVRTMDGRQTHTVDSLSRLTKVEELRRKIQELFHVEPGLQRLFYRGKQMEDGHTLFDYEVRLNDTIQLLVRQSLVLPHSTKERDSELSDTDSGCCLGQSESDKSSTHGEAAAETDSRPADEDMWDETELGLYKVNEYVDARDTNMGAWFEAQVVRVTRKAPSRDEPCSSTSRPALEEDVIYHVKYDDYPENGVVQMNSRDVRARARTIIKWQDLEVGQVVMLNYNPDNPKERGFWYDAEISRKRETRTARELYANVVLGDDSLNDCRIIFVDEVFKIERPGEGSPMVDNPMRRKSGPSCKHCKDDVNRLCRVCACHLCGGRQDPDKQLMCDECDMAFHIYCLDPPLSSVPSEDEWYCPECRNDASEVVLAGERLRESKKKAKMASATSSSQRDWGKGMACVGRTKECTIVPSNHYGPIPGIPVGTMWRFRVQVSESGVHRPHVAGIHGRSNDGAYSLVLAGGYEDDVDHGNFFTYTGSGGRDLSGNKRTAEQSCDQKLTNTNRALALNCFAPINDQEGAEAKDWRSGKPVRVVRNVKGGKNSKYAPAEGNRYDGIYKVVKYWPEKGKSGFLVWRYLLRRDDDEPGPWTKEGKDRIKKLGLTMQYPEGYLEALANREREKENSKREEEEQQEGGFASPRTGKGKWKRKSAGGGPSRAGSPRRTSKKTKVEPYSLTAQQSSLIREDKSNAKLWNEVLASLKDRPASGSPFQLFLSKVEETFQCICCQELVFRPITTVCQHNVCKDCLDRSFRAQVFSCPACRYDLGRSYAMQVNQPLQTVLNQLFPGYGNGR
SIAE inh = human SIAE inhibition, primary screen | Q9HAT2 | SIAE FP-Rh probe binding, fluorescence polarization | inhibition, % at 9.66 µM | 370,000 tested, 0.69% active | AID 1053197;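 active = inhibition above a cutoff: mean of compounds within the control limits plus 3 SD of those, cut at about 17% in these data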;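 also: 0% = plate median of compound wells and 100% = probe without SIAE protein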
MBD2 DNA inh = inhibitors of human MBD2 binding to methylated oligonucleotide. TR-FRET. inhibition, % at 4.4 µM. 370,000 tested, 0.31% active. AID 686964; in the data active = inhibition above about 13%
PRMT1 inh conf = PRMT1 (human) inhibition, FP confirmation; 3,300 tested, 42% active; inhibition, % at 2.79 µM; AID 687036; shares compounds with PRMT1 FP inh; recombinant His-PRMT1, activity-based probe fluorescence polarization;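 active = mean inhibition across replicates above the hit cutoff derived for the earlier primary screen, cut at about 22% in these data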
UHRF1 DNA bind = inhibits human UHRF1 binding to methylated oligonucleotide, MBD2 counter-screen | shares compounds with MBD2 DNA inh | TR-FRET | inhibition, % at 4.4 µM | 1,000 tested, 25% active | AID 720530; in the data active = inhibition above about 21%;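 also: UHRF1 SRA domain binding a labeled hemimethylated CpG hairpin DNA; 0% = vehicle only and 100% = reference inhibitor with vehicle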
MBD2 DBD conf = confirmation of human MBD2-DBD methylated oligonucleotide binding inhibitors. shares compounds with MBD2 DNA inh. TR-FRET MBD2-DBD binding to methylated oligonucleotide. inhibition, % at 4.4 µM. 1,000 tested, 26% active
TDP2 inh conf = confirmation of human TDP2 inhibitors; shares compounds with TDP2 absorb; recombinant human TDP2, absorbance read-out; inhibition, % at 12.8 µM; 1,100 tested, 22% active; in the data active = inhibition above about 25%;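 also: 0% = vehicle with enzyme and 100% = no enzyme buffer only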
IN multimer up = HIV-1 integrase multimerization activation, counter-screen. shares compounds with LEDGF integ inh. TR-FRET HIV-1 integrase multimerization, biochemical. activation, % at 7.7 µM. 2,000 tested, 17% active; in the data active = activation above about 8.9%
TR-FRET interf = counter-screen for LEDGF/p75 integration inhibitors: TR-FRET optical interference; TR-FRET optical interference counterscreen, HIV-1 IN multimerization; shares compounds with LEDGF integ inh; AID 1053135; inhibition, % at 7.7 µM; 2,000 tested, under 10 active;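 active = inhibition above the mean over all tested compounds plus 3 SD, which no compound reached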;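 also: 0% = integrase with antibodies and DMSO and 100% = antibodies without integrase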
LEDGF integ conf = confirmation of HIV-1 LEDGF/p75-dependent integration inhibitors; shares compounds with LEDGF integ inh; TR-FRET LEDGF/p75-dependent HIV-1 integration, biochemical; inhibition, % at 3.7 µM; 2,000 tested, 36% active
An asterisk follows results filed as active; x = no result given. Sampled rows, rich in hits. Any-hit rate of the full collection: about 3.3%. Rule as the data show it, unless noted: active = inhibition above about 14%; inactive = the rest.

SMILES	LEDGF integ inh	PRMT1 FP inh	TDP2 absorb	UHRF1 binding	SIAE inh	MBD2 DNA inh	PRMT1 inh conf	IN multimer up	TR-FRET interf	LEDGF integ conf	others
COCCN(C[C@@H]1[C@H](c2ccccc2)[C@H](CO)N1c1nc(C)c(C)s1)S(=O)(=O)c1ccccc1[N+](=O)[O-]	2.8	-1.8	-3.7	1.0	-24.5	-2.9	x	x	x	x
COc1ccc(/C=C2\CCc3c2nc2ccccc2c3C(=O)O)cc1OC	14.7*	78.5*	8.7	1.4	8.8	-7.4	12.4	-1.2	6.3	22.4*
Cc1nc2cc(-c3ccsc3-n3c(C)ccc3C)[nH]n2c(=O)c1Cl	48.3*	25.3*	2.8	32.0*	5.0	8.3	9.2	8.1	-41.0	32.5*
CC(C)(C)c1ccc(C(=O)N/C(=C\c2ccco2)C(=O)Nc2ccccc2C(=O)O)cc1	20.0*	45.9*	-0.9	16.1	-9.6	6.4	0.7	1.9	-9.7	25.5*
S=C(NCc1ccco1)NCc1ccco1	34.0*	26.7*	5.7	27.5*	8.4	2.5	7.0	5.7	-20.4	2.6
Oc1ccccc1/C=N/c1c(-c2ccco2)nc2ccccn12	19.7*	26.9*	5.8	4.4	15.1	-7.8	5.8	2.6	-12.9	4.4
O=C(CSc1nnc(COc2ccccc2)n1Cc1ccco1)NCc1ccco1	27.8*	28.9*	-11.2	11.1	-2.0	1.4	13.0	4.7	-23.5	18.9*
NC(=S)NN=Cc1ccc(-c2ccc(S(=O)(=O)Nc3ncccn3)cc2)o1	14.8*	31.9*	5.2	47.4*	-7.0	15.2*	18.8	7.0	-35.3	34.0*	UHRF1 DNA bind=28.8*;MBD2 DBD conf=9.2
O=[N+]([O-])c1cccc(NCCCN2CCC(C(O)(c3ccccc3)c3ccccc3)CC2)c1	0.1	0.1	3.2	-2.1	1.5	4.0	x	x	x	x
CCN(CC)CCCNc1ccc2ncn3c4ccc(O)cc4c(=O)c1c23	36.5*	116.0*	86.5*	-207.7	1.6	-21.1	132.7*	20.0*	-71.3	13.6*	TDP2 inh conf=28.1*
CCC1=NN2C(=N)/C(=C\c3ccc(SCc4ccco4)o3)C(=O)N=C2S1	50.1*	38.8*	6.0	56.5*	-54.9	19.8*	14.7	5.0	-25.2	26.8*	UHRF1 DNA bind=19.8;MBD2 DBD conf=3.9
N#Cc1c(SCC(=O)Nc2nccs2)sc2c(O)cc(=O)[nH]c12	18.5*	51.4*	14.4	77.1*	-17.6	35.0*	26.6*	43.7*	-155.7	33.8*	UHRF1 DNA bind=26.7*;MBD2 DBD conf=15.4*
COc1cc2c(cc1OC)/C(=C/C(=O)N1CCOCC1)NC(C)(C)C2	-2.5	20.9	-6.0	1.2	0.7	-1.1	x	x	x	x
CCCC(C)C(=O)NC1CCCCN(Cc2ccccc2C)C1=O (stereo not drawn)	-0.9	-3.0	6.4	-0.3	3.4	-1.1	x	x	x	x
CN(C)c1cccc(/C=C2\CC3(OC(=O)c4ccccc4)CCCN2C3)c1 (stereo not drawn)	-1.5	2.5	-1.7	-0.2	11.8	6.5	x	x	x	x
Cc1ccc(NC(=O)Cn2c(O)c(N=NC(N)=O)c3ccccc32)cc1	-3.0	1.5	4.0	-2.1	-1.3	-2.4	x	x	x	x
CC(C)n1nnnc1C1(C)Cn2nccc2C(=O)N1Cc1cccc(C(F)(F)F)c1 (stereo not drawn)	-1.4	1.3	-1.8	-1.9	3.2	0.4	x	x	x	x
Cc1ccc(N=C2NC(=O)CS2)cc1	-3.0	0.5	-10.1	-1.5	-1.2	-2.2	x	x	x	x
Cc1ccc(/C=c2\s/c(=C(/C#N)C(=O)N3CCCC3)n(Cc3ccco3)c2=O)s1	14.1*	26.0*	-7.7	5.0	4.9	-2.3	-0.5	1.3	-6.7	0.9
COC(=O)C1CN(Cc2cn(Cc3ccc(C)cc3)nn2)CCS(=O)(=O)N1Cc1ccccc1 (stereo not drawn)	3.6	-6.7	-9.6	11.2	-8.6	5.0	x	x	x	x
Nc1c(C(=O)N/N=C/c2cccnc2)oc2nc(-c3ccco3)cc(-c3ccco3)c12	52.7*	45.7*	3.5	17.4	5.0	3.7	3.3	39.5*	-199.0	91.2*
Cc1ccc(S(=O)(=O)/N=C2/NC(=O)/C(=C/c3ccc(Br)o3)S2)cc1	37.7*	56.4*	0.6	81.4*	-45.5	25.2*	15.7	1.1	-5.5	11.4
O=C(NN1C(=O)/C(=C/C=C/c2ccco2)SC1=S)c1ccncc1	82.9*	53.0*	19.2	96.7*	15.2	73.6*	51.6*	46.5*	-165.2	82.6*	UHRF1 DNA bind=89.7*;MBD2 DBD conf=63.0*
CSC1=N/C(=C\c2ccc(C)o2)C(=O)S1	14.0*	31.2*	-13.7	-3.7	-1.8	-11.3	2.8	0.9	-4.7	5.6
CSc1ncccc1C(=O)OCC(=O)c1cc(C)n(C)c1C	-4.5	1.3	5.8	-0.7	8.2	3.7	x	x	x	x
O=C(Nc1nc(-c2ccco2)c(-c2ccco2)s1)C1CC(=O)N(c2ccc3c(c2)OCCO3)C1 (stereo not drawn)	18.5*	37.7*	0.0	9.3	8.6	8.9	10.1	12.8*	-64.4	41.5*
CCOC(=O)[C@]12CCCC=C1N(Cc1ccc(OC)cc1)C(=O)[C@@H]2CC(=O)N1CCCCC1	0.0	1.2	1.0	-1.7	7.6	-5.6	x	x	x	x
O=C(O)/C(=C\c1ccco1)NC(=O)c1ccco1	8.0	12.1	-8.5	0.8	4.2	-0.3	x	x	x	x
COC(=O)[C@]12C[C@H](CC(=O)NCc3ccccc3)C(=O)N(Cc3ccc(Cl)cc3Cl)C1=C[C@H](C(C)C)O[C@@H]2C1CC1	-5.3	1.9	-9.9	1.4	-0.9	-0.8	x	x	x	x
